pIC50: −log10 of the molar value.

The first test deals with L1210 (1565). The test is described as follows: Inhibitory activity against L 1210 cell proliferation. Type of test: functional, cell-based. Particulars: Mus musculus. In short, it runs like this:
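L1210 murine leukemia cells grown in RPMI 1640 with 10% fetal calf serum, 2 mM L-glutamine, penicillin/streptomycin and 10 mM Hepes (pH 7.4). Cells exposed to graded drug concentrations for 48 h. Microculture tetrazolium assay read-out; IC50 is the concentration reducing optical density by 50% relative to untreated controls.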
A word on the pIC50: it is the negative decadic logarithm of the IC50, by convention in mol/L. Higher therefore signals a low IC50. As to `CCCCCOc1cc2c(cc1OC)CCN=C2C(=O)c1ccccc1`, the pIC50 is 5.43. Still for that read-out and setting: as for `COc1cc2ccnc(C(=O)c3ccccc3)c2cc1O`, the figure is less than 5.00.

As for `COc1cc2c(cc1OCc1ccccc1)CCN=C2C(=O)c1ccccc1OC`, the pIC50 is less than 5.00. The same measure, in the same setting: as for `C[N+]1=C(C(=O)c2ccccc2)c2ccc(OCc3ccccc3)cc2CC1`, the figure is 5.01; as for `CCCCCOc1cc2ccnc(C(=O)c3ccccc3)c2cc1OC`, less than 5.00. The same measure, in the same setting: in the case of `CCCCCOc1ccc2c(c1)CCN=C2C(=O)c1ccccc1` it was 6.00; in that of `COc1cc2c(cc1O)C(C(=O)c1ccccc1)=NCC2`, less than 5.00.

`COc1cc2c(C(=O)c3ccc(O)cc3)nccc2cc1OCc1ccccc1` showed a negative logarithm of the IC50 (pIC50) of 4.94. On the same count and under the same terms, as for `COc1cc2c(cc1OCc1ccccc1)CCN=C2C(=O)c1cccc(O)c1`, the figure is 5.28; as for `COc1cc2c(C(=O)c3ccccc3)nccc2cc1OCc1ccccc1`, less than 5.00; as for `COc1ccc(C(=O)C2=NCCc3cc(OCc4ccccc4)ccc32)cc1`, less than 5.00. Still for that read-out and setting: as for `COc1cc2c(cc1OCc1ccccc1)C(C(=O)c1ccccc1)=NCC2`, the figure is 5.44.

`COc1ccc(C(=O)C2=[N+](C)CCc3cc(OCc4ccccc4)c(OC)cc32)cc1OC` had a negative-log IC50 (pIC50) of less than 5.00.

`COc1cc2c(cc1OCc1ccccc1)CCN=C2C(=O)c1ccccc1` gave a negative-log IC50 (pIC50) of 5.39. On the same count and under the same terms, in the case of `CCCCCOc1cc2c(cc1OC)C(C(=O)c1ccccc1)=NCC2` it was 5.35. The same measure, in the same setting: in the case of `O=C(C1=NCCc2cc(OCc3ccccc3)ccc21)c1ccccc1` it was 5.19; in that of `CC(C)COc1ccc2c(c1)CCN=C2C(=O)c1ccccc1`, 4.92. Same read-out and setting: in the case of `COc1cc2c(cc1OCc1ccccc1)CCN=C2C(=O)c1cccc(S(=O)(=O)c2ccc(C)cc2)c1` it was 5.39. In turn, `C/C=C/COc1cc2c(cc1OC)C(C(=O)c1ccccc1)=NCC2` had a negative logarithm of the IC50 (pIC50) of 4.88. Same read-out and setting: as for `CCCCCOc1cc2c(cc1OC)C(C)=NCC2`, the figure is 5.11. In turn, `COc1cc2c(cc1OCc1ccccc1)CCN=C2c1ccccc1` had a pIC50 of less than 5.00.

`COc1cc2c(cc1OCc1ccccc1)CCN=C2C(=O)c1cccc(OC(C)=O)c1` showed a negative logarithm of the IC50 (pIC50) of 5.33. In the case of `COc1cc2c(cc1OCc1ccccc1)CCN=C2C(=O)c1ccccc1O`, the negative-log IC50 (pIC50) is less than 5.00. In turn, `COc1cc2c(cc1O)CCN=C2c1ccccc1` showed a negative logarithm of the IC50 (pIC50) of less than 5.00.

`COc1cc2c(cc1OCC(C)C)CCN=C2C(=O)c1ccccc1` showed a pIC50 of 5.21.

`COc1cc2ccnc(C(=O)c3ccccc3)c2cc1OCc1ccccc1` gave a negative-log IC50 (pIC50) of less than 5.00. The same measure, in the same setting: as for `COc1cc2c(C(=O)c3ccccc3O)nccc2cc1OCc1ccccc1`, the figure is less than 5.00; as for `CCCCC1=NCCc2cc(OCc3ccccc3)c(OC)cc21`, less than 5.00; as for `CC(C)=CCOc1ccc2c(c1)CCN=C2C(=O)c1ccccc1`, 5.42.

For the compound `C/C=C/COc1ccc2c(c1)CCN=C2C(=O)c1ccccc1`, the pIC50 is less than 5.00.

On to `COc1ccc(C(=O)C2=NCCc3cc(OCc4ccccc4)c(OC)cc32)cc1OC`, for which the negative-log IC50 (pIC50) was 4.89.

The compound `COc1cc2c(C(=O)c3cccc(O)c3)nccc2cc1OCc1ccccc1` had a pIC50 of 4.94. The compound `COc1cccc(C(=O)C2=NCCc3cc(OCc4ccccc4)ccc32)c1` gave a pIC50 of 5.85.

Compound `COc1cc2c(cc1OCc1ccccc1)CCN=C2c1ccccc1O` had a negative-log IC50 (pIC50) of less than 5.00. Still for that read-out and setting: as for `COc1cc2c(cc1O)CCN=C2C(=O)c1ccccc1`, the figure is less than 5.00. The same measure, in the same setting: in the case of `COc1ccc(C(=O)C2=NCCc3cc(OCc4ccccc4)ccc32)cc1OC` it was less than 5.00; in that of `COc1cc2c(cc1OCC=C(C)C)CCN=C2C(=O)c1ccccc1`, 5.03.

Compound `COc1cc2c(C(=O)c3ccccc3)nccc2cc1O` gave a negative-log IC50 (pIC50) of less than 5.00.

As for `COc1cc2c(cc1OCc1ccccc1)CCN=C2C(=O)c1ccc(O)cc1`, the negative-log IC50 (pIC50) was less than 5.00.

The compound `COc1cc2c(cc1OCc1ccccc1)CCN=C2C(=O)c1ccccc1OS(=O)(=O)c1ccc(C)cc1` had a pIC50 of less than 5.00.

The compound `COc1ccccc1C(=O)C1=NCCc2cc(OCc3ccccc3)ccc21` had a negative logarithm of the IC50 (pIC50) of 4.91. The same measure, in the same setting: in the case of `CCOc1cc2c(cc1OC)C(C(=O)c1ccccc1)=NCC2` it was 4.92; in that of `COc1cc2c(cc1OCc1ccccc1)CCN=C2C(=O)c1ccc(OS(=O)(=O)c2ccc(C)cc2)cc1`, less than 5.00. As for `COc1cccc(C(=O)C2=NCCc3cc(OCc4ccccc4)c(OC)cc32)c1`, the negative-log IC50 (pIC50) is 5.60. `COc1ccc(COc2cc3c(cc2OC)C(C(=O)c2ccccc2)=NCC3)cc1` showed a pIC50 of 4.95. On the same count and under the same terms, in the case of `COc1ccc(COc2cc3ccnc(C(=O)c4ccccc4)c3cc2OC)cc1` it was less than 5.00. For `CCCCC1=NCCc2cc(OCc3ccccc3)ccc21`, the pIC50 is less than 5.00. On the same count and under the same terms, in the case of `c1ccc(COc2ccc3c(c2)CCN=C3c2ccccc2)cc1` it was less than 5.00.

The next test relates to L1210 (1565). The test is described as follows: Percent inhibition against cells in G 1 phase by the compound.
Conditions: not given
Type of test: functional, Mus musculus.
The term Inhibition denotes how much of the control response was suppressed. A low value points to a response near the control. `CCCCCOc1cc2c(cc1OC)C(C)=NCC2` returned an Inhibition of 72%.

Another test concerns L1210 (1565). The test is described as follows: Percent inhibition against cells in G 1 phase by the compound at the dose 10 uM. Type of test: functional. Particulars: Mus musculus.
In general, inhibition refers to the relative decrease from the control value, in per cent. Low values mean a response near the control, high ones a response far below the control. Compound `COc1cc2c(cc1OCc1ccccc1)CCN=C2C(=O)c1ccccc1` returned an inhibition at 10 µM of 85%. Turning to `O=C(C1=NCCc2cc(OCc3ccccc3)ccc21)c1ccccc1`, 10 µM produced 54% inhibition.

The subject of another test is L1210 (1565). The test is described as follows: Percent inhibition against cells in G 1 phase by the compound at the dose 25 uM. Type of test: functional. As to conditions: Mus musculus.
`COc1cc2c(cc1OCc1ccccc1)CCN=C2C(=O)c1cccc(S(=O)(=O)c2ccc(C)cc2)c1` yielded an inhibition at 25 µM of 70%.

Turning to `COc1cc2c(cc1OCC(C)C)CCN=C2C(=O)c1ccccc1`, the inhibition at 25 µM turned out to be 63%. `COc1cc2c(cc1OCC=C(C)C)CCN=C2C(=O)c1ccccc1`: the inhibition at 25 µM was determined as 65%.

The next test relates to L1210 (1565). The test is described as follows: Percent inhibition against cells in G 1 phase by the compound at the dose 5 uM. Type of test: functional. As to conditions: Mus musculus.
In the case of `CCCCCOc1cc2c(cc1OC)CCN=C2C(=O)c1ccccc1`, the inhibition at 5 µM worked out at 63%. Still for that read-out and setting: in the case of `CCCCCOc1ccc2c(c1)CCN=C2C(=O)c1ccccc1` it was 63%. With `COc1cc2c(cc1OCc1ccccc1)CCN=C2C(=O)c1cccc(O)c1`, the inhibition at 5 µM worked out at 67%.
